Drawing on ChEMBL document CHEMBL1157667, “Synthesis of glycyrrhetinic acid derivatives for the treatment of metabolic diseases” (Bioorg Med Chem, 2010), this text covers IC50 and inhibition for 19 compounds.

What is called IC50 is the concentration at which inhibition is half-maximal. Usually inhibition stands for the percentage by which the read-out fell short of the control.

Sequence of 11-beta-hydroxysteroid dehydrogenase 1 (Homo sapiens) (P28845 whole entry, looked up): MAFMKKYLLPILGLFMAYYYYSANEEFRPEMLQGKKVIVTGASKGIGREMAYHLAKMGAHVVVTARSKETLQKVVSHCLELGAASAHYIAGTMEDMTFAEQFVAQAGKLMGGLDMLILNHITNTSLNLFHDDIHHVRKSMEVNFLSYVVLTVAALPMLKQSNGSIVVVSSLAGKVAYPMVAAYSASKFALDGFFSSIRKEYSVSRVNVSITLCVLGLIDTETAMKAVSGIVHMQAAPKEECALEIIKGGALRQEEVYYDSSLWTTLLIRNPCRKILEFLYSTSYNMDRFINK

The target in the first test is 11-beta-hydroxysteroid dehydrogenase 1 (Rattus norvegicus, UniProt P16232). Description: Inhibition of 11beta-HSD1 in rat liver assessed as cortisone level. It is filed as tissue-based.
Sequence of 11-beta-hydroxysteroid dehydrogenase 1 (P16232 whole entry): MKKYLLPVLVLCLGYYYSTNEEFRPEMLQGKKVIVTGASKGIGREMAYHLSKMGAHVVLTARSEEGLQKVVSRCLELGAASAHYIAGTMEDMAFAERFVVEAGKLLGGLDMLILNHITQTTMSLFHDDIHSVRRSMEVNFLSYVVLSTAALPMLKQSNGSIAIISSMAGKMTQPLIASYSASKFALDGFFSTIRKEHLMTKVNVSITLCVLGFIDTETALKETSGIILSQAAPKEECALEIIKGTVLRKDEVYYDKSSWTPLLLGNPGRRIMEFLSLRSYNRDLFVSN
Consider `CC1(C)[C@@H](O)CC[C@]2(C)[C@H]3C(=O)C=C4[C@@H]5C[C@@](C)(C(=O)O)CC[C@]5(C)CC[C@@]4(C)[C@]3(C)CC[C@@H]12` (stereo in doubt; 1) [ENOXOLONE], for which the 50% inhibitory concentration (IC50) stood at 0.09 µM.

The next test has as its target 11-beta-hydroxysteroid dehydrogenase 1 (Homo sapiens) (UniProt P28845). Description: Inhibition of human recombinant 11beta-HSD1 expressed in HEK293 cells assessed as conversion of [1,2-3H]cortisone to cortisol at 1 uM after 10 mins by scintillation counting. It is filed as cell-based. The procedure, abridged:
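Lysates of HEK-293 cells (no endogenous 11β-HSD) expressing recombinant human 11β-HSD1. Reduction of [1,2-3H]cortisone to cortisol was run for 10 min at 37 °C with 200 nM cortisone (final) and NADPH as cofactor; solvent ≤0.1%. Reactions were stopped with methanol containing 2 mM unlabeled cortisone and cortisol. Steroids were separated by TLC and counted by scintillation. Three independent experiments.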
For `CC(=O)O[C@H]1CC[C@]2(C)[C@H]3C(=O)C=C4[C@@H]5C[C@@](C)(C(=O)O)CC[C@]5(C)CC[C@@]4(C)[C@]3(C)CC[C@H]2C1(C)C`, the inhibition was determined as 47.1%.

For the compound `CC1(C)[C@@H](O[C@H]2O[C@H](C(=O)O)[C@@H](O)[C@H](O)[C@H]2O[C@@H]2O[C@H](C(=O)O)[C@@H](O)[C@H](O)[C@H]2O)CC[C@]2(C)[C@H]3C(=O)C=C4[C@@H]5C[C@@](C)(C(=O)O)CC[C@]5(C)CC[C@@]4(C)[C@]3(C)CC[C@@H]12`, the inhibition amounted to 63.2%.

On to `CC(=O)O[C@H]1CC[C@]2(C)[C@H]3C(=O)C=C4[C@@H]5C[C@@](C)(C=NO)CC[C@]5(C)CC[C@@]4(C)[C@]3(C)CC[C@H]2C1(C)C`, for which the inhibition amounted to 43.3%.

As to `CN(C)CCNC(=O)[C@@]1(C)CC[C@]2(C)CC[C@]3(C)C(=CC(=O)[C@@H]4[C@@]5(C)CC[C@H](O)C(C)(C)[C@@H]5CC[C@]43C)[C@@H]2C1`, the inhibition was determined as 36%.

With `CC1(C)[C@@H](OC(=O)CCC(=O)O)CC[C@]2(C)[C@H]3C(=O)C=C4[C@@H]5C[C@@](C)(C(=O)O)CC[C@]5(C)CC[C@@]4(C)[C@]3(C)CC[C@@H]12`, the inhibition was 87.7%.

As to `C#CCNC(=O)[C@@]1(C)CC[C@]2(C)CC[C@]3(C)C(=CC(=O)[C@@H]4[C@@]5(C)CC[C@H](O)C(C)(C)[C@@H]5CC[C@]43C)[C@@H]2C1`, the inhibition worked out at 10.1%.

For `CC1(C)[C@@H](O)CC[C@]2(C)[C@H]3C(=O)C=C4[C@@H]5C[C@@](C)(C(=O)O)CC[C@]5(C)CC[C@@]4(C)[C@]3(C)CC[C@@H]12` (stereo in doubt; 23), the inhibition was found to be 49.7%.

As for `CC1(C)[C@@H](O)CC[C@]2(C)[C@H]3C(=O)C=C4[C@@H]5C[C@@](C)(C(=O)NCCO)CC[C@]5(C)CC[C@@]4(C)[C@]3(C)CC[C@@H]12`, the inhibition came out at 2.9%.

`CC1(C)C(=O)CC[C@]2(C)[C@H]3C(=O)C=C4[C@@H]5C[C@@](C)(C(=O)O)CC[C@]5(C)CC[C@@]4(C)[C@]3(C)CC[C@@H]12`: the inhibition was 63.8%.

In the case of `CC1(C)[C@H](O)CC[C@]2(C)[C@H]3C(=O)C=C4[C@@H]5C[C@@](C)(C(=O)O)CC[C@]5(C)CC[C@@]4(C)[C@]3(C)CC[C@@H]12`, the inhibition stood at 97.4%.

As for `CCNC(=O)N(CCCN(C)C)C(=O)[C@@]1(C)CC[C@]2(C)CC[C@]3(C)C(=CC(=O)[C@@H]4[C@@]5(C)CC[C@H](O)C(C)(C)[C@@H]5CC[C@]43C)[C@@H]2C1`, the inhibition is 32.5%.

Turning to `CC1(C)[C@@H](OP(=O)(O)O)CC[C@]2(C)[C@H]3C(=O)C=C4[C@@H]5C[C@@](C)(C(=O)O)CC[C@]5(C)CC[C@@]4(C)[C@]3(C)CC[C@@H]12`, the inhibition is 86%.

With `CC1(C)[C@@H](O)CC[C@]2(C)[C@H]3C(=O)C=C4[C@@H]5C[C@@](C)(C(=O)N6CCC(C(=O)O)CC6)CC[C@]5(C)CC[C@@]4(C)[C@]3(C)CC[C@@H]12`, the inhibition amounted to 19.5%.

On to `C=CCNC(=O)[C@@]1(C)CC[C@]2(C)CC[C@]3(C)C(=CC(=O)[C@@H]4[C@@]5(C)CC[C@H](O)C(C)(C)[C@@H]5CC[C@]43C)[C@@H]2C1`, for which the inhibition is 6.2%.

For `CC(=O)O[C@H]1CC[C@]2(C)[C@H]3C(=O)C=C4[C@@H]5C[C@@](C)(C(=O)NN)CC[C@]5(C)CC[C@@]4(C)[C@]3(C)CC[C@H]2C1(C)C`, the inhibition amounted to 90.9%.

For `CC1(C)[C@@H](O)CC[C@]2(C)[C@H]3C(=O)C=C4[C@@H]5C[C@@](C)(C(=O)O)CC[C@]5(C)CC[C@@]4(C)[C@]3(C)CC[C@@H]12` (stereo in doubt; 1), the inhibition amounted to 91.2%.

As to `CC1(C)[C@@H](O)CC[C@]2(C)[C@H]3C(=O)C=C4[C@@H]5C[C@@](C)(C(=O)NCC(=O)O)CC[C@]5(C)CC[C@@]4(C)[C@]3(C)CC[C@@H]12`, the inhibition was determined as 2.7%.

As for `CON=C1CC[C@]2(C)[C@H]3C(=O)C=C4[C@@H]5C[C@@](C)(C(=O)O)CC[C@]5(C)CC[C@@]4(C)[C@]3(C)CC[C@H]2C1(C)C`, the inhibition was determined as 63.2%.
